Data published in ChEMBL document CHEMBL4265907, “Design, synthesis and pharmacological evaluation of N4,N6-disubstituted pyrimidine-4,6-diamine derivatives as potent EGFR inhibitors in non-small cell lung cancer” (Eur J Med Chem, 2018).
The source made the active and inactive calls. The calls are words filed in the database; no cut-off is given here.

Key:
[1] = target: T1, Epidermal growth factor receptor (Homo sapiens, UniProt P00533); experiment: Inhibition of EGF-induced EGFR autophosphorylation at Y1068 residues in human H3255 cells by Western blot method; format: cell-based
Summary of the method: (§1)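 Cell lysates prepared in protein lysis buffer and cleared at 12,000 g for 10 min at 4 °C. 50 μg protein per lane was run on a gel, transferred to PVDF and immunoblotted, with GAPDH as the loading control.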

[2] = system: NCI-H3255; experiment: Induction of apoptosis in human H3255 cells assessed as necrotic cells at 250 nM after 48 hrs by Annexin V-FITC/PI staining based flow cytometry (reference value: 7.06%); format: functional
[3] = system: NCI-H3255; experiment: Induction of apoptosis in human H3255 cells assessed as late apoptotic cells at 250 nM after 48 hrs by Annexin V-FITC/PI staining based flow cytometry (reference value: 1.77%); format: functional
[4] = target: T1, Epidermal growth factor receptor; experiment: Inhibition of EGFR in human H3255 cells assessed as decrease in EGF-induced AKT phosphorylation by Western blot method; format: cell-based; summary of the method: as §1
[5] = target: T1, Epidermal growth factor receptor; experiment: Inhibition of EGFR in human H1975 cells assessed as decrease in EGF-induced ERK1/2 phosphorylation by Western blot method; format: cell-based; summary of the method: as §1
[6] = target: T1, Epidermal growth factor receptor; experiment: Inhibition of EGFR in human A431 cells assessed as decrease in EGF-induced ERK1/2 phosphorylation by Western blot method; format: cell-based; summary of the method: as §1
[7] = target: T1, Epidermal growth factor receptor; experiment: Inhibition of EGFR in human HCC827 cells assessed as decrease in EGF-induced AKT phosphorylation by Western blot method; format: cell-based; summary of the method: as §1
[8] = target: T1, Epidermal growth factor receptor; experiment: Inhibition of EGF-induced EGFR autophosphorylation at Y1068 residues in human HCC827 cells by Western blot method; format: cell-based; summary of the method: as §1
[9] = system: NCI-H3255; experiment: Induction of apoptosis in human H3255 cells assessed as viable cells at 500 nM after 48 hrs by Annexin V-FITC/PI staining based flow cytometry (reference value: 87.9%); format: functional; conditions: NCI-H3255, 48 h, read-out: Activity
[10] = system: NCI-H3255; experiment: Induction of apoptosis in human H3255 cells assessed as early apoptotic cells at 500 nM after 48 hrs by Annexin V-FITC/PI staining based flow cytometry (reference value: 3.22%); format: functional
[11] = system: NCI-H3255; experiment: Induction of apoptosis in human H3255 cells assessed as late apoptotic cells at 500 nM after 48 hrs by Annexin V-FITC/PI staining based flow cytometry (reference value: 1.77%); format: functional
[12] = system: NCI-H3255; experiment: Induction of apoptosis in human H3255 cells assessed as early apoptotic cells at 1000 nM after 48 hrs by Annexin V-FITC/PI staining based flow cytometry (reference value: 3.22%); format: functional
[13] = system: A-431; experiment: Induction of apoptosis in human A431 cells assessed as late apoptotic cells at 500 nM after 48 hrs by Annexin V-FITC/PI staining based flow cytometry (reference value: 2.11%); format: functional
[14] = system: A-431; experiment: Induction of apoptosis in human A431 cells assessed as necrotic cells at 1000 nM after 48 hrs by Annexin V-FITC/PI staining based flow cytometry (reference value: 4.16%); format: functional
[15] = system: HCC827; experiment: Induction of apoptosis in human HCC827 cells assessed as necrotic cells at 250 nM after 48 hrs by Annexin V-FITC/PI staining based flow cytometry (reference value: 1.41%); format: functional
[16] = system: HCC827; experiment: Induction of apoptosis in human HCC827 cells assessed as early apoptotic cells at 500 nM after 48 hrs by Annexin V-FITC/PI staining based flow cytometry (reference value: 2.83%); format: functional
[17] = system: HCC827; experiment: Induction of apoptosis in human HCC827 cells assessed as early apoptotic cells at 1000 nM after 48 hrs by Annexin V-FITC/PI staining based flow cytometry (reference value: 2.83%); format: functional
[18] = system: NCI-H1975; experiment: Induction of apoptosis in human NCI-H1975 cells assessed as viable cells at 250 nM after 48 hrs by Annexin V-FITC/PI staining based flow cytometry (reference value: 93.7%); format: functional; conditions: NCI-H1975, 48 h, read-out: Activity
[19] = system: NCI-H1975; experiment: Induction of apoptosis in human NCI-H1975 cells assessed as viable cells at 500 nM after 48 hrs by Annexin V-FITC/PI staining based flow cytometry (reference value: 93.7%); format: functional; conditions: NCI-H1975, 48 h, read-out: Activity
[20] = system: NCI-H1975; experiment: Induction of apoptosis in human NCI-H1975 cells assessed as early apoptotic cells at 500 nM after 48 hrs by Annexin V-FITC/PI staining based flow cytometry (reference value: 2.07%); format: functional
[21] = system: NCI-H1975; experiment: Induction of apoptosis in human NCI-H1975 cells assessed as necrotic cells at 500 nM after 48 hrs by Annexin V-FITC/PI staining based flow cytometry (reference value: 2.31%); format: functional
[22] = system: NCI-H1975; experiment: Cell cycle arrest in human NCI-H1975 cells assessed as accumulation at G2/M phase after 24 hrs by propidium iodide staining based flow cytometry; format: functional
Summary of the method: (§2)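 NCI-H1975 cells (2×10^5) seeded in 6-well plates overnight, then treated 24 h at 50, 100, 250 or 500 nM; 1‰ DMSO medium as control. Cells harvested, washed in cold PBS, fixed in 70% cold ethanol at −20 °C overnight, stained with PI/RNase buffer and analysed by flow cytometry. n=3.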

[23] = system: NCI-H1975; experiment: Cell cycle arrest in human NCI-H1975 cells assessed as accumulation at G2/M phase at 100 to 500 nM after 24 hrs by propidium iodide staining based flow cytometry; format: functional; summary of the method: as §2
[24] = system: PC-9; experiment: Antitumor activity against human PC9 cells xenografted in BALB/C nude mouse assessed as decrease in tumor weight at 15 to 30 mg/kg, ip qd administered for 19 days measured for 23 days; format: functional, organism-based
Summary of the method: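 Six-week-old BALB/C-nu mice given 2×10^6 PC-9 cells subcutaneously in the right flank. At tumour size ~0.2-0.4 cm³, randomised, 5 mice/group. Dosed ip daily for 19 days at 15 or 30 mg/kg, vehicle DMSO:Span-80:ddH₂O = 2:1:50; vehicle-treated control group. Tumour volume = (W²×L)/2. Tumours weighed.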

[25] = system: Mus musculus; experiment: Toxicity in BALB/C nude mouse xenografted with human PC9 cells at 15 to 30 mg/kg, ip qd administered for 19 days measured for 23 days; format: organism-based; conditions: in vivo, 552 h
Summary of the method: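 Six-week-old BALB/C-nu mice were injected subcutaneously in the right flank with about 2×10^6 PC-9 cells. At a tumour size of ~0.2-0.4 cm³ they were randomised, 5 mice/group. Drug was given in DMSO:Span-80:ddH₂O 2:1:50, ip, daily at 15 or 30 mg/kg for 19 days; vehicle group included. Tumour volume = (W²×L)/2.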

[26] = system: Mus musculus; experiment: In vivo inhibition of EGFR phosphorylation in tumor of BALB/C nude mouse xenografted with human PC9 cells at 15 to 30 mg/kg, ip qd administered for 19 days by immunoblot method; format: functional, organism-based
[27] = system: Mus musculus; experiment: In vivo inhibition of ERK1/2 phosphorylation in tumor of BALB/C nude mouse xenografted with human PC9 cells at 15 to 30 mg/kg, ip qd administered for 19 days by immunoblot method; format: functional, organism-based
[28] = system: Mus musculus; experiment: In vivo inhibition of EGFR phosphorylation in tumor of BALB/C nude mouse xenografted with human PC9 cells at 15 to 30 mg/kg, ip qd administered for 19 days by immunohistochemical analysis; format: functional, organism-based

T1 sequence (P00533 whole entry): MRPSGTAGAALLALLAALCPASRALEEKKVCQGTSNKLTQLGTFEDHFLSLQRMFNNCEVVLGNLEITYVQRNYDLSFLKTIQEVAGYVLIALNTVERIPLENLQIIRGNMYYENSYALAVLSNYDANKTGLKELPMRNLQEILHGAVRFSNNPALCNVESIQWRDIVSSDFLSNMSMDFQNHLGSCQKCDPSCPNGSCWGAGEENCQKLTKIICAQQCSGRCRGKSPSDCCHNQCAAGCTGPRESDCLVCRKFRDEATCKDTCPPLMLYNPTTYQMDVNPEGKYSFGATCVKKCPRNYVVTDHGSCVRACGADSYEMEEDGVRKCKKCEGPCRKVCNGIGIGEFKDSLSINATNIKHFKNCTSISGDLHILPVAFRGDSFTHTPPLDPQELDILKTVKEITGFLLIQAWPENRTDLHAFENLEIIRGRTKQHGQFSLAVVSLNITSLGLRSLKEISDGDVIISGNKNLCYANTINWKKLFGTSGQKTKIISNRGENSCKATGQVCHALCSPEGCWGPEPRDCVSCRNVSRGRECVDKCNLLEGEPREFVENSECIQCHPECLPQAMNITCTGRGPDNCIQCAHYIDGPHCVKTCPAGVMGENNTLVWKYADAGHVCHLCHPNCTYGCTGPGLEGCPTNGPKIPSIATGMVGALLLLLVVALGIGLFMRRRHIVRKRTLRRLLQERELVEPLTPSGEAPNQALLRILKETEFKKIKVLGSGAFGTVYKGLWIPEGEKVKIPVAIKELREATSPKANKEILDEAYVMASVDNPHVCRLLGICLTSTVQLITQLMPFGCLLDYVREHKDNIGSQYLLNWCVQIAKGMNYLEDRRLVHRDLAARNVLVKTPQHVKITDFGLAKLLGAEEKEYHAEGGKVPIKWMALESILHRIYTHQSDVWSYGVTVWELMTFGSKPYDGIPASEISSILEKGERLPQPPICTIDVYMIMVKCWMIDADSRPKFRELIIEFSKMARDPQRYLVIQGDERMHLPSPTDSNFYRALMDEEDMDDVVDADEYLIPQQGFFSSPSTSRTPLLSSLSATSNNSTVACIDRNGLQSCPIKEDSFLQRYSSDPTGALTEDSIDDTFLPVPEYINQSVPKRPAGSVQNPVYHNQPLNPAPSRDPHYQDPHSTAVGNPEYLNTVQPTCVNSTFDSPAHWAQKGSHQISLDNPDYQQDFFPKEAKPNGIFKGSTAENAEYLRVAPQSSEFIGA

COc1cccc(Nc2cc(Nc3cc(OC)ccc3OC)ncn2)c1
inhibition [1]: Dose-dependent effect
Activity [2]: 4.27%
Activity [3]: 3.24%
inhibition [4]: Dose-dependent effect
inhibition [5]: Dose-dependent effect
inhibition [6]: Dose-dependent effect
inhibition [7]: Dose-dependent effect
inhibition [8]: Dose-dependent effect
viability at 0.5 µM [9]: 78.2%
Activity [10]: 11.5%
Activity [11]: 5.35%
Activity [12]: 17.6%
Activity [13]: 8.57%
Activity [14]: 3.61%
Activity [15]: 12.4%
Activity [16]: 21.3%
Activity [17]: 19.6%
viability at 0.25 µM [18]: 56.1%
viability at 0.5 µM [19]: 52.5%
Activity [20]: 25%
Activity [21]: 6.93%
Activity [22]: Dose-dependent effect
Activity [23]: Active
Activity [24]: Active
Activity [25]: Non-Toxic
inhibition [26]: Active
inhibition [27]: Active
inhibition [28]: Active
